# Measurements from different studies.
# Lines come from different studies, so protocols differ.
# CDK17 with cyclin Y: Cyclin-dependent kinase 17, with cyclin Y (CDK17, Homo sapiens, UniProt Q00537)
# CDK17: Cyclin-dependent kinase 17 (CDK17, Homo sapiens, UniProt Q00537)
SMILES,target,test,setting,quantity,value
O=C(Nc1cnn(-c2csc(C(=O)NC3COC3)c2)c1)Nc1ccccc1Cl,CDK17 with cyclin Y,"enzyme activity, inhibitor",5 µM,remaining activity,106%
Cn1c2c(Cl)c(Cl)ccc2c2cn[nH]c(=O)c21,CDK17,"thermal stability, DSF",10 µM,ΔTm,0.5 °C
CC(C)CC(=O)N1CCc2nc(-c3ccc(Br)cc3)nc(N(C)Cc3ccccc3)c2C1,CDK17,"cell-free assay, competition with immobilised ligand",0.1 µM,remaining binding,100%
Cc1ccc(C(=O)NCc2ccsc2)cc1C#Cc1cn(C(C)C)c2ncnc(N)c12,CDK17 with cyclin Y,"enzyme activity, inhibitor",1 µM,activity vs control,104%
CCC1(CC)NC(=O)c2c(c3ccc(Cl)c(Cl)c3n2C)C1C#N (stereo not shown),CDK17,"thermal stability, DSF",10 µM,ΔTm,0.7 °C
Cc1nccc(COC(=O)N2C[C@@H]3[C@@H](CNC(=O)c4ccc5[nH]nnc5c4)[C@@H]3C2)n1,CDK17,"cell-free assay, competition with immobilised ligand",1 µM,remaining binding,90%
Nc1ncnc2occ(-c3ccc(NC(=O)Nc4cc(C(F)(F)F)ccc4F)cc3)c12,CDK17,"cell-free assay, inhibitor",20 µM,remaining signal,0.4%
Cc1sc(C(=O)NC2COC2)cc1-n1cc(NC(=O)Nc2c(F)cccc2Cl)cn1,CDK17 with cyclin Y,"enzyme activity, inhibitor",10 µM,remaining activity,102%
CN(CCCC(F)(F)F)c1nccc(-c2cnn3ncccc23)n1,CDK17,binding,1 µM,remaining binding,90%
O=C(Nc1cnc(Oc2ccc(F)cc2)nc1)N1CCc2ncccc2[C@@H]1c1ccc(F)cc1,CDK17,"cell-free assay, competition with immobilised ligand",1 µM,remaining binding,97%
CCCCNc1ncc2c(-c3ccc(F)cc3)nn(C[C@H]3CC[C@H](N)CC3)c2n1,CDK17,"target engagement in cells, inhibitor, chemoproteomics",20 mM,inhibition,41.7%
Cn1c2c(c3ccccc31)C(C#N)C(C)(C)NC2=O (stereo not shown),CDK17,"thermal stability, DSF",10 µM,ΔTm,0 °C
Cc1ccc(C(=O)Nc2ccc(CN3CCN(C)CC3)c(C(F)(F)F)c2)cc1C#Cc1cnc2cccnn12,CDK17,"enzyme activity, inhibitor",23.5 nM,remaining activity,7.6%
